The values that follow come from ChEMBL document CHEMBL1140930 (J Med Chem, 2009).

Molecules are shown by their SMILES.

The nature of assay [1]: Antiproliferative activity against rat LT12 cells after 48 hrs by XTT assay. As to conditions: LT12, 48 h. The format is functional, cell-based. Put shortly:
(§1)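 XTT metabolic-activity read-out of proliferation. Cells were seeded at 1 × 10³-8 × 10⁴ cells/well for logarithmic growth and exposed to a range of compound concentrations for 48 h. IC50 came from nonlinear regression of dose-response curves, with at least two replicates. The P388/Adr subline was doxorubicin-selected with elevated MDR-1.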
For orientation: Tetrazolium assays rely on reduction of a dye to a coloured formazan, in cell work by metabolically active cells.

Assay [2] relates to RKO. Briefly: Antiproliferative activity against human RKO cells by XTT assay. The class given is functional, cell-based. The essentials: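 RKO colon cells with ecdysone-inducible p27Kip1. Day 1: plated with or without 3 µM ponasterone A for 24 h, giving G1 arrest when induced (2 × 10⁴ cells/well induced; 6 × 10³ not induced). Day 2: compound added (DMSO control) for 48 h at 37 °C, then standard XTT. At least duplicate. IC50 by nonlinear regression.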

A short description of assay [3]: Antiproliferative activity against rat LT12 cells ectopic expression of human MDR1 after 48 hrs by XTT assay. The format is functional, cell-based. As to conditions: LT12, 48 h. The essentials:
(§2)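 XTT metabolic read-out. Cells seeded at 1 × 10³–8 × 10⁴ cells/well for logarithmic growth and exposed to graded concentrations for 48 h. At least two replicates. IC50 from nonlinear regression of dose-response curves. LT12/MDR: rat LT12 with ectopic human MDR-1. L1210/VCR: MDR-1 expressing, MRP-1 negative.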

The test system of assay [4] is P388. In words: Antiproliferative activity against doxorubicin-resistant mouse P388 cells expressing MDR1 protein after 48 hrs by XTT assay. The format is functional, cell-based. As to conditions: P388, 48 h. The essentials:
as §1

Assay [5] can be described thus: Antiproliferative activity against human KB/HeLa cells by XTT assay. The class given is functional, cell-based. The essentials:
as §2

For another assay, the system named is K562. Briefly: Antiproliferative activity against human K562 cells after 48 hrs. The format is functional, cell-based. As to conditions: K562, 48 h. The essentials: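 K562 cells (RPMI 1640, 10% FBS, 37 °C, 5% CO2) plated at 2 × 10⁵ cells/mL. Compounds dissolved in DMSO/methanol 1:1, vehicle 0.5%. Cells counted in a Neubauer chamber after 48 h and expressed as % of untreated control. Triplicate wells, three experiments. IC50 from nonlinear regression.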

Another assay addresses Tubulin (Sus scrofa, UniProt P02554+P02550). In words: Inhibition of pig brain tubulin polymerization after 30 mins by turbidimetric assay. Put shortly: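 Microtubule protein from porcine brain (80–90% tubulin, 10–20% MAPs), purified by two disassembly/reassembly cycles. Assay buffer: 20 mM PIPES pH 6.8, 80 mM NaCl, 0.5 mM MgCl2, 1 mM EGTA, 1 mM DTT. Protein at 1.2 mg/mL with 0.6 mM GTP final, 1% DMSO final, 37 °C.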

In assay [6] the test system is L1210. Briefly: Antiproliferative activity against vincristine-resistance MRP1 negative mouse L1210 cells expressing human MDR1 after 48 hrs by XTT assay. The class given is functional, cell-based. As to conditions: L1210, 48 h. Put shortly:
as §2

The subject of a further assay is NCI-H460. In words: Antiproliferative activity against human NCI-H460 cells by XTT assay. The class given is functional, cell-based. The essentials:
as §2

Assay [7] deals with P388. Briefly: Antiproliferative activity against mouse P388 cells after 48 hrs by XTT assay. The format is functional, cell-based. The settings on record: P388, 48 h. The essentials:
as §1

The next assay has as its system SF-268. Briefly: Antiproliferative activity against human SF268 cells by XTT assay. The class given is functional, cell-based. Put shortly: as §2
Assay [8] deals with L1210. In words: Antiproliferative activity against mouse L1210 cells after 48 hrs by XTT assay. The class given is functional, cell-based. As to conditions: L1210, 48 h. Put shortly: as §1
Assay [9] concerns RKO. In words: Antiproliferative activity against human RKO cells containing ecdysone-inducible expression vector of p27kipl by XTT assay. The class given is functional, cell-based. Put shortly:
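RKO cells carried an ecdysone-inducible p27Kip1 vector and were tested with and without induction. On day 1 they were plated with or without 3 µM ponasterone A, which gives G1 arrest, at 2 × 10⁴ cells/well induced or 6 × 10³ not induced, then held 24 h at 37 °C. Compound was then added for 48 h at 37 °C, followed by a standard XTT assay. IC50 came from nonlinear regression, n ≥ 2.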

The nature of assay [10]: Cell cycle arrest in human KB/HeLa cells assessed as G2/M phase accumulation at 0.3 nM after 24 hrs by FACS analysis. The format is functional, cell-based. The essentials:
(§3)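 Subconfluent KB/HeLa cells exposed to a range of compound concentrations for 24 h at 37 °C, then detached and fixed in 70% ethanol. DNA stained with propidium iodide after RNase digestion and measured by flow cytometry. Cell-cycle phase fractions taken from cell cycle analysis software. At least two replicates.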

Assay [11] can be described thus: Cell cycle arrest in human KB/HeLa cells assessed as G1 phase accumulation at 1 nM after 24 hrs by FACS analysis. The format is functional, cell-based. The essentials: as §3
Background: In flow cytometry, cells or beads pass a laser one at a time.

Assay [12] in a line: Cell cycle arrest in human KB/HeLa cells assessed as G2/M phase accumulation at 316 nM after 24 hrs by FACS analysis. The class given is functional, cell-based. The essentials:
as §3

Assay [13] is described as follows: Cell cycle arrest in human KB/HeLa cells assessed as G1 phase accumulation at 31.6 nM after 24 hrs by FACS analysis. The format is functional, cell-based. The essentials:
as §3

A short description of assay [14]: Cell cycle arrest in human KB/HeLa cells assessed as G2/M phase accumulation at 1 nM after 24 hrs by FACS analysis. The format is functional, cell-based. Put shortly:
as §3

A further assay has as its system SK-OV-3. Briefly: Antiproliferative activity against human SKOV3 cells by XTT assay. The format is functional, cell-based. Put shortly:
as §1

Assay [15] in a line: Cell cycle arrest in human KB/HeLa cells assessed as G2/M phase accumulation after 24 hrs by FACS analysis. The class given is functional, cell-based. Put shortly:
as §3

Assay [16] can be described thus: Cell cycle arrest in human KB/HeLa cells assessed as G2/M phase accumulation at 100 nM after 24 hrs by FACS analysis. The format is functional, cell-based. The essentials: as §3
Assay [17] can be described thus: Cell cycle arrest in human KB/HeLa cells assessed as G2/M phase accumulation at 10 nM after 24 hrs by FACS analysis. The class given is functional, cell-based. The essentials:
as §3

Assay [18] can be described thus: Cell cycle arrest in human KB/HeLa cells assessed as S phase accumulation at 0.3 nM after 24 hrs by FACS analysis. The class given is functional, cell-based. The essentials:
as §3

Assay [19] is described as follows: Cell cycle arrest in human KB/HeLa cells assessed as G1 phase accumulation at 100 nM after 24 hrs by FACS analysis. The class given is functional, cell-based. The essentials:
as §3

A short description of assay [20]: Cell cycle arrest in human KB/HeLa cells assessed as G1 phase accumulation at 3.16 nM after 24 hrs by FACS analysis. The format is functional, cell-based. The essentials: as §3
Assay [21] can be described thus: Cell cycle arrest in human KB/HeLa cells assessed as S phase accumulation at 10 nM after 24 hrs by FACS analysis. The format is functional, cell-based. The essentials: as §3
Assay [22] can be described thus: Cell cycle arrest in human KB/HeLa cells assessed as G1 phase accumulation at 0.3 nM after 24 hrs by FACS analysis. The class given is functional, cell-based. The essentials: as §3
A short description of assay [23]: Cell cycle arrest in human KB/HeLa cells assessed as G1 phase accumulation at 316 nM after 24 hrs by FACS analysis. The class given is functional, cell-based. Put shortly: as §3
Assay [24] can be described thus: Cell cycle arrest in human KB/HeLa cells assessed as S phase accumulation at 3.16 nM after 24 hrs by FACS analysis. The format is functional, cell-based. The essentials: as §3
A short description of assay [25]: Cell cycle arrest in human KB/HeLa cells assessed as S phase accumulation at 31.6 nM after 24 hrs by FACS analysis. The class given is functional, cell-based. Put shortly: as §3
The nature of assay [26]: Cell cycle arrest in human KB/HeLa cells assessed as S phase accumulation at 100 nM after 24 hrs by FACS analysis. The class given is functional, cell-based. Put shortly: as §3
A short description of assay [27]: Cell cycle arrest in human KB/HeLa cells assessed as G1 phase accumulation at 10 nM after 24 hrs by FACS analysis. The format is functional, cell-based. Put shortly: as §3
Assay [28] in a line: Cell cycle arrest in human KB/HeLa cells assessed as S phase accumulation at 1 nM after 24 hrs by FACS analysis. The format is functional, cell-based. Put shortly:
as §3

Assay [29] in a line: Cell cycle arrest in human KB/HeLa cells assessed as S phase accumulation at 316 nM after 24 hrs by FACS analysis. The class given is functional, cell-based. The essentials:
as §3

The nature of assay [30]: Cell cycle arrest in human KB/HeLa cells assessed as G2/M phase accumulation at 31.6 nM after 24 hrs by FACS analysis. The format is functional, cell-based. The essentials:
as §3

A short description of assay [31]: Cell cycle arrest in human KB/HeLa cells assessed as G2/M phase accumulation at 3.16 nM after 24 hrs by FACS analysis. The format is functional, cell-based. The essentials:
as §3

The nature of assay [32]: Cell cycle arrest in human KB/HeLa cells assessed as G1 phase accumulation at 0.1 nM after 24 hrs by FACS analysis. The class given is functional, cell-based. Put shortly: as §3
Assay [33] can be described thus: Cell cycle arrest in human KB/HeLa cells assessed as G2/M phase accumulation at 0.1 nM after 24 hrs by FACS analysis. The class given is functional, cell-based. Put shortly:
as §3

The nature of assay [34]: Cell cycle arrest in human KB/HeLa cells assessed as S phase accumulation at 0.1 nM after 24 hrs by FACS analysis. The class given is functional, cell-based. The essentials:
as §3

A word on the IC50: it is the midpoint of a concentration-inhibition curve. A higher IC50 goes with a need for much substance. In the case of `COc1ccc(C(=O)C=C2c3ccccc3C(=O)c3ccccc32)cc1OC`, the IC50 in assay [1] amounted to 370 nM; with RKO [2], 510 nM; in [3], 440 nM; in the assay with P388 [4], 1100 nM; in [5], 1080 nM; with K562, 1300 nM. Moreover, the IC50 at Tubulin is 6000 nM; in the assay on L1210 [6] it was 970 nM; in the assay on NCI-H460, 1400 nM; with P388 [7] it was 900 nM; in the assay on SF-268, 2700 nM; in the assay on L1210 [8], 970 nM. Besides, the IC50 in the assay with RKO [9] was over 9000 nM.
The term EC50 denotes the midpoint of the concentration-response curve. On to `COc1cc2c(c(OC)c1OC)-c1ccc(OC)c(=O)cc1[C@@H](NC(C)=O)CC2` [COLCHICINE], for which the Activity in [10] stood at 10.1%; in [11], 64.7%; in [12] it was 94.5%; in [13], 0.5%; in assay [14] it was 10%; in [16], 94.7%. The Activity is 32.1% in assay [17]; 26.6% in [18]; 0.3% in assay [19]; 64.3% in [20]; 35.7% in assay [21]; 63.3% in [22]. Further, the Activity in assay [23] is 0.3%; in [24] it was 25.1%; in assay [25] it was 11.9%; in [26] it was 5.1%; in [27] it was 32.2%; in assay [28], 25.4%. For the same compound, the Activity in assay [29] was 5.2%; in assay [30], 87.6%. Moreover, the concentration for half-maximal inhibition (IC50) with RKO [2] was 10 nM; with SK-OV-3 it was 10 nM; in assay [5], 10 nM; with NCI-H460, 10 nM; with SF-268, 10 nM; with RKO [9], over 3000 nM. Moreover, the EC50 in [15] came out at 14 nM.
Regarding `CC[C@]1(O)C[C@H]2CN(CCc3c([nH]c4ccccc34)[C@@](C(=O)OC)(c3cc4c(cc3OC)N(C=O)[C@H]3[C@@](O)(C(=O)OC)[C@H](OC(C)=O)[C@]5(CC)C=CCN6CC[C@]43[C@@H]65)C2)C1` [VINCRISTINE], the Activity in assay [10] is 11.7%; in [11], 53.7%; in assay [12], 5.9%; in assay [13] it was 92.6%; in [14] it was 17.2%; in assay [16], 4.8%. The Activity in assay [17] came out at 13.1%; in [31], 65.8%; in [18], 24%; in assay [19], 95.1%; in assay [20], 6.5%; in assay [21], 6.5%. The Activity worked out at 64.5% in assay [22]; 61.2% in assay [32]; 93.8% in assay [23]; 26% in assay [24]; 11.1% in assay [33]; 0.5% in assay [25]. Further, the Activity in assay [26] came to 1%; in assay [27] it was 86.7%; in assay [34] it was 27.7%; in assay [28], 28.3%; in [29], 0.2%; in assay [30], 7.2%. Moreover, the EC50 in [15] was determined as 2.4 nM.
